Laboratory results taken from ChEMBL document CHEMBL4732214, “Highly Selective Y Receptor Antagonist Binds in an Allosteric Binding Pocket” (J Med Chem, 2021).
One block for each compound: values may come before it. Calls of active or inactive are those of the source. The rule behind the calls is not given here.

Tests used:
[1] = target: T1, Neuropeptide Y receptor type 2 (Mus musculus) (UniProt P97295); experiment: Allosteric antagonist activity at NPY2R in mouse descending colon mucosa assessed as reduction in PYY-induced ion transport at 0.3 to 30 uM by electrophysiology; details: dose 0.3-30 µM
T1 sequence (whole entry): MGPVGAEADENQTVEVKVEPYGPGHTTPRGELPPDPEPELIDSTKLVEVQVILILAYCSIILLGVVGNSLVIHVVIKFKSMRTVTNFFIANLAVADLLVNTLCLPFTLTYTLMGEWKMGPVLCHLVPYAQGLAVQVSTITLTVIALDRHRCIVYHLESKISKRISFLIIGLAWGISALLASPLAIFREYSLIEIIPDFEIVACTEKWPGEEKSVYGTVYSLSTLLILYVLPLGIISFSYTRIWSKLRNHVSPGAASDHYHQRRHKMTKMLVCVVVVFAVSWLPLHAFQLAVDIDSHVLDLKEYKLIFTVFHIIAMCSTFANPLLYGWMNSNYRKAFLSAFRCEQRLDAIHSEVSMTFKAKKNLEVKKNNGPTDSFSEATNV

[2] = target: T2, Neuropeptide Y receptor type 1 (Mus musculus) (UniProt Q04573); experiment: Allosteric antagonist activity at NPY1R in mouse descending colon mucosa assessed as reduction in PYY-induced ion transport at 30 uM by electrophysiology
T2 sequence (whole entry): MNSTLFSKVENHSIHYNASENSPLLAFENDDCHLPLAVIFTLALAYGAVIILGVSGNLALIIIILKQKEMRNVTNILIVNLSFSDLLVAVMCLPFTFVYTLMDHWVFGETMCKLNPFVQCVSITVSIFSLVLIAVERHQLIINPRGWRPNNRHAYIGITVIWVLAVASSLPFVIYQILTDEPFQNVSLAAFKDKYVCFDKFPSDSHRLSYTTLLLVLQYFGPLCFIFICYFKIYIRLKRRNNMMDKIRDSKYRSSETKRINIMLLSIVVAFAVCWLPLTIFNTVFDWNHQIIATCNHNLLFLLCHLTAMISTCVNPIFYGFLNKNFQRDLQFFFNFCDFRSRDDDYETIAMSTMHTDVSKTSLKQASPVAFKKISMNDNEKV

[3] = target: T3, Neuropeptide Y receptor type 4 (Homo sapiens, UniProt P50391); experiment: Allosteric antagonist activity at […]-tagged human NPY4R expressed in COS7 cells co-expressing Gqi5-alpha assessed as inhibition of PP-induced Ca2+ flux by Fluo-2 AM dye based fluorescent assay relative to control; format: functional, cell-based
T3 sequence (P50391 whole entry): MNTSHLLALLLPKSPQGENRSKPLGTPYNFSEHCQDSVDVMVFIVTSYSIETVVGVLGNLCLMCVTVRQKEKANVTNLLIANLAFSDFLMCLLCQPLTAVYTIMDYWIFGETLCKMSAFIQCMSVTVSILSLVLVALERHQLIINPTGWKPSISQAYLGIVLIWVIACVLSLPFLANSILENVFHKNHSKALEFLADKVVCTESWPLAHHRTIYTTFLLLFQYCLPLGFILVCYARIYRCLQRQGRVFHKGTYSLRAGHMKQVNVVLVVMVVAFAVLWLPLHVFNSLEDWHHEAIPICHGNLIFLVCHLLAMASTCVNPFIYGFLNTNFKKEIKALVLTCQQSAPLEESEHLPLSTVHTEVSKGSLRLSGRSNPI

[4] = target: T2, Neuropeptide Y receptor type 1 (Mus musculus); experiment: Allosteric antagonist activity at NPY1R in mouse descending colon mucosa assessed as reduction in PYY-induced ion transport at 0.3 to 30 uM by electrophysiology; details: dose 0.3-30 µM
[5] = target: T1, Neuropeptide Y receptor type 2 (Mus musculus); experiment: Allosteric antagonist activity at NPY2R in mouse descending colon mucosa assessed as reduction in PYY-induced ion transport at 30 uM by electrophysiology
COS7 [6] = experiment: Allosteric antagonist activity at human NPY4R chimera containing NPY1R transmembrane helix 1 expressed in COS7 cells co-expressing Gqi5-alpha assessed as inhibition of PP-induced Ca2+ flux at 15 uM by Fluo-2 AM dye based fluorescent assay; format: cell-based
Outline: (§1)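 Y4R/Y1R chimeras carrying Y1R TM1, TM2 or ECL2 segments, C-terminal eYFP, transiently cotransfected with Δ6Gαqi4myr in COS7 cells. Fluo2-AM Ca²⁺ flux. 15 μM antagonist or DMSO added, followed by PP. Reduction in PP response given relative to DMSO control, normalized to 1 μM PP.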

[7] = target: T3, Neuropeptide Y receptor type 4; experiment: Allosteric antagonist activity at human NPY4R expressed in HEK293 cells assessed as reduction in PP-induced arrestin-3 recruitment at 30 uM measured after 30 mins by BRET assay; format: cell-based; details: filed as allosteric antagonist
Outline: (§2)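 BRET in HEK293 cells transiently expressing Y4R-Rluc8 and venus-arr3. Pretreated with 30 μM compound or DMSO, then read continuously for 30 min after 100 nM PP. Fluorescence/luminescence ratio, unstimulated control subtracted to give netBRET. Rate constant k from a one-phase association fit. N ≥ 4, unpaired t-test.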

[8] = target: T3, Neuropeptide Y receptor type 4; experiment: Inhibition of 10 nM PP-induced receptor internalization of eYFP-tagged human NPY4R expressed in HEK293 cells at 30 uM after 30 mins by fluorescence microscopy; format: cell-based; details: filed as allosteric antagonist
Outline: (§3)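 HEK293 cells stably expressing Y4R-eYFP, nuclei stained with Hoechst. Cells given 30 μM compound or DMSO in OptiMEM, then 10 or 100 nM PP (or medium) for 30 min at 37 °C. eYFP imaged at a fixed 400 ms exposure. Cell-surface fluorescence quantified as pixel intensity, normalized to unstimulated DMSO control.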

[9] = target: T3, Neuropeptide Y receptor type 4; experiment: Allosteric antagonist activity at human NPY4R expressed in HEK293 cells assessed as reduction in rate of PP-induced arrestin-3 recruitment at 30 uM measured after 30 mins by BRET assay; format: cell-based; details: filed as allosteric antagonist
Outline: as §2

[10] = target: T3, Neuropeptide Y receptor type 4; experiment: Displacement of [125I]-PP from human NPY4R expressed in HEK293 cell membranes incubated for 5 hrs by microBeta scintillation counting assay; details: Cell membrane, filed as allosteric antagonist
Outline: (§4)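 Membranes from stable HEK293 Y4R-eYFP cells, 0.3 μg in HEPES buffer (25 mM HEPES, […], 1 mM MgCl2, Pefabloc, pH 7.4) with DMSO or compound. Incubated with 60 or 180 pM human ¹²⁵I-PP for 5 h at room temperature. Nonspecific binding set with 1 μM PP. Bound ligand collected on PEI-soaked GF/C filters and counted by scintillation.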

[11] = target: T4, Neuropeptide Y receptor type 2 (Homo sapiens) (UniProt P49146); experiment: Allosteric antagonist activity at […]-tagged human NPY2R expressed in COS7 cells co-expressing Gqi5-alpha assessed as inhibition of NPY-induced Ca2+ flux at 30 uM by Fluo-2 AM dye based fluorescent assay; format: functional, cell-based
T4 sequence (whole entry): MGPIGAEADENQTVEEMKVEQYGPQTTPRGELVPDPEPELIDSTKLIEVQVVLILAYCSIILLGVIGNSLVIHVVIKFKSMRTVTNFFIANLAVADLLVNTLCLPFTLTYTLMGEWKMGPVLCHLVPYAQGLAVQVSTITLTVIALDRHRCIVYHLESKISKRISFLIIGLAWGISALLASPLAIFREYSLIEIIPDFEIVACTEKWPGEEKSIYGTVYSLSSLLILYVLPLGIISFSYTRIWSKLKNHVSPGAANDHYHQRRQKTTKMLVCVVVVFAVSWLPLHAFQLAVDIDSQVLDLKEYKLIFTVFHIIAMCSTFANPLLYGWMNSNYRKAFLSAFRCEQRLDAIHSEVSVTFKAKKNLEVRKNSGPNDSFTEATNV
Outline: (§5)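 Stable COS7 lines expressing Y1R-, Y2R- or Y5R-eYFP plus chimeric Δ6Gαqi4myr, loaded with 2.4 μM Fluo2-AM in HBSS/20 mM HEPES/2.5 mM probenecid pH 7.4. After 20 s baseline, DMSO or 30 μM compound added, NPY added 110 s later, 140 s run. Read at ex 485/em 525 nm. Signal taken as x-fold over basal, normalized to 1 μM NPY maximum. N ≥ 3.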

COS7 [12] = experiment: Allosteric antagonist activity at human NPY4R chimera containing NPY1R extracellular loop 2 expressed in COS7 cells co-expressing Gqi5-alpha assessed as inhibition of PP-induced Ca2+ flux at 15 uM by Fluo-2 AM dye based fluorescent assay; format: cell-based
Outline: as §1

[13] = target: T3, Neuropeptide Y receptor type 4; experiment: Inhibition of 100 nM PP-induced receptor internalization of eYFP-tagged human NPY4R expressed in HEK293 cells at 30 uM after 30 mins by fluorescence microscopy; format: cell-based; details: filed as allosteric antagonist
Outline: as §3

[14] = target: T3, Neuropeptide Y receptor type 4; experiment: Inhibition of receptor internalization of eYFP-tagged human NPY4R expressed in HEK293 cells at 30 uM after 30 mins by fluorescence microscopy; format: cell-based
Outline: as §3

[15] = target: T5, Neuropeptide Y receptor type 5 (Homo sapiens) (UniProt Q15761); experiment: Allosteric antagonist activity at […]-tagged human NPY5R expressed in COS7 cells co-expressing Gqi5-alpha assessed as inhibition of NPY-induced Ca2+ flux at 30 uM by Fluo-2 AM dye based fluorescent assay; format: functional, cell-based
T5 sequence (whole entry): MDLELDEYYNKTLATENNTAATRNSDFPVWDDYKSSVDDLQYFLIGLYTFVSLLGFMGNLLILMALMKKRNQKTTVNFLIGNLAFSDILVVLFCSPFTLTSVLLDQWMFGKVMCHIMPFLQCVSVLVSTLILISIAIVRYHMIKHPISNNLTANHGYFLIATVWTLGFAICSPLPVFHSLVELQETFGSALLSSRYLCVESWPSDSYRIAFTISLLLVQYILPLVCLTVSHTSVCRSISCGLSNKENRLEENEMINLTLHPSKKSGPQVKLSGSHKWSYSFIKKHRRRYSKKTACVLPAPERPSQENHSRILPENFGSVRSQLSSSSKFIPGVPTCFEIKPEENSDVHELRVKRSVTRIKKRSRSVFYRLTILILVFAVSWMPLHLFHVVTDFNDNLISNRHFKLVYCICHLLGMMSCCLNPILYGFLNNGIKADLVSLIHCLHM
Outline: as §5

[16] = target: T3, Neuropeptide Y receptor type 4; experiment: Displacement of [125I]-PP from human NPY4R expressed in HEK293 cell membranes assessed as remaining radioligand binding incubated for 5 hrs using 180 pM [125I]-PP by microBeta scintillation counting assay; details: Cell membrane
Outline: as §4

[17] = target: T6, Neuropeptide Y receptor type 1 (Homo sapiens) (UniProt P25929); experiment: Allosteric antagonist activity at […]-tagged human NPY1R expressed in COS7 cells co-expressing Gqi5-alpha assessed as inhibition of NPY-induced Ca2+ flux at 30 uM by Fluo-2 AM dye based fluorescent assay; format: functional, cell-based
T6 sequence (whole entry): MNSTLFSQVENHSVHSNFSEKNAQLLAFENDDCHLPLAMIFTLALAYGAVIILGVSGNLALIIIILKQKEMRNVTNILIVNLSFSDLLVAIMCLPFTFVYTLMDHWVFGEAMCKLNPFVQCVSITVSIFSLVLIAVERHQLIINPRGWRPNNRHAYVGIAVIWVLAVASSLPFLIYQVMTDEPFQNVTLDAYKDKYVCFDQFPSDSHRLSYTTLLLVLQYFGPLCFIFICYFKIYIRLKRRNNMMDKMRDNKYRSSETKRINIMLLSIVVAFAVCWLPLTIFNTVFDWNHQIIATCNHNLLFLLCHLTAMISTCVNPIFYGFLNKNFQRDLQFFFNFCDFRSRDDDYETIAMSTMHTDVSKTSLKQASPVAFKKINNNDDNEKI
Outline: as §5

[18] = target: T3, Neuropeptide Y receptor type 4; experiment: Displacement of [125I]-PP from human NPY4R expressed in HEK293 cell membranes assessed as remaining radioligand binding incubated for 5 hrs using 60 pM [125I]-PP by microBeta scintillation counting assay; details: Cell membrane, filed as allosteric antagonist
Outline: as §4

COS7 [19] = experiment: Allosteric antagonist activity at human NPY4R chimera containing NPY1R transmembrane helix 2 expressed in COS7 cells co-expressing Gqi5-alpha assessed as inhibition of PP-induced Ca2+ flux at 15 uM by Fluo-2 AM dye based fluorescent assay; format: cell-based
Outline: as §1

inhibition [1]: inactive
inhibition [2]: inactive
pIC50 [3]: inactive
IC50 ([3]; cos7): Not Active
inhibition [4]: inactive
inhibition [5]: inactive
SMILES: CS(=O)(=O)N1CCCC[C@@H]1C(=O)Nc1nc2cc3c(cc2s1)OCCO3

inhibition [7]: Active
inhibition [8]: Active
inhibition [9]: Active
inhibition [10]: Dose-dependent effect
inhibition [11]: inactive
IC50 ([3]; read-out: IC50): 4 µM
inhibition [13]: Active
inhibition [14]: inactive
inhibition [15]: inactive
inhibition [16]: inactive
inhibition [17]: inactive
Activity [18]: 15%
SMILES: CS(=O)(=O)N1CCCCC1C(=O)Nc1nc2cc3c(cc2s1)OCCO3 (racemic)
inhibition (COS7 [6]): inactive
inhibition (COS7 [12]): inactive
inhibition (COS7 [19]): inactive
